# Bioassay records as filed in PubChem BioAssay.
# B2AR ag – beta2AR agonists driving receptor internalization, primary screen, cell-based, FAP fluorogen, flow cytometry; Beta-2 adrenergic receptor (Homo sapiens), P07550; Am2.2-beta2AR cells; response, % (concentration not given with the values); hit rate 0.43% among 340,000; AID 504454, 2011;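 active = response above a set limit, near 3 SD of response in nonfluorescent compounds, cut at about 42% in these data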
# Target sequence (P07550 whole entry, looked up): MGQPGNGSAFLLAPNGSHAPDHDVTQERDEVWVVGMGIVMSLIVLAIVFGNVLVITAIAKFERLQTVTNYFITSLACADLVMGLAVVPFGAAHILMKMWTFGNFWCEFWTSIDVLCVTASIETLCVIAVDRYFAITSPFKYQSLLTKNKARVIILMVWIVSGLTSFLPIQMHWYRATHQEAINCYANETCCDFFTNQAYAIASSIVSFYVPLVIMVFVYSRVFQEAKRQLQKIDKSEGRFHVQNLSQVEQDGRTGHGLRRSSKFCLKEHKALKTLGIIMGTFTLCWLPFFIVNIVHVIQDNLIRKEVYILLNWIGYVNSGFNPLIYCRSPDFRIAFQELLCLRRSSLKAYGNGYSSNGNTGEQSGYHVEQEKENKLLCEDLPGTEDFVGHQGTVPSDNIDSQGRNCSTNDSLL
# GRK2 aptamer HTS – compounds blocking aptamer binding on GRK2 – biochemical, human GRK2, bead flow cytometry, HTS, primary screen; Beta-adrenergic receptor kinase 1 (Homo sapiens), P25098; FAM-aptamer displacement from GRK2; inhibition of aptamer binding, % at 10 µM; hit rate 0.59% among 330,000; AID 488847, 2010;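 active = inhibition of aptamer binding above 40%, roughly 3 SD of noise, on plates passing a quality check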;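 also: median bead fluorescence of bound FAM aptamer so fluorescent compounds give negative values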
# SENP1 inh – human SENP1 catalytic domain inhibitors, primary screen, biochemical, FRET, uHTS | Sentrin-specific protease 1 (Homo sapiens), Q9P0U3 | recombinant SENP1 catalytic domain, CyPet-SUMO1-YPet FRET cleavage | inhibition, % at 10 µM | hit rate 0.21% among 360,000 | AID 624204, 2012;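 active = inhibition at least 30% at 10 µM, raw YFP signal under a set limit, fluorescence ratio 0.5 to 1.5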;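 also: 0% = enzyme with DMSO and 100% = no enzyme wells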
# Target sequence (Q9P0U3 419-644 limits assumed): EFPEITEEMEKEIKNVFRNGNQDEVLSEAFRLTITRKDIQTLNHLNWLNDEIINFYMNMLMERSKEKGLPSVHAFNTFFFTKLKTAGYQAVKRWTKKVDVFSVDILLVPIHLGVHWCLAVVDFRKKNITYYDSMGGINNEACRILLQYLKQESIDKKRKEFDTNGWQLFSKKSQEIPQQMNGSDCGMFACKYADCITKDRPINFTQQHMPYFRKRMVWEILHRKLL
#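 Compound: 10 µM single point, 0.5% DMSO; Test system: hSENP1 catalytic domain, recombinant; Timing: 50 min reaction at room temperature; Technique: FRET, CFP and YFP emission; Control set: no-enzyme wells low, DMSO-plus-enzyme wells high control.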
# NadD inh – inhibitors of S. aureus NadD, primary screen, biochemical, colorimetric, uHTS. purified NadD enzyme, colorimetric absorbance read-out. inhibition, % at 20 µM. hit rate 0.78% among 360,000; in the data active = inhibition above about 26%
# ABHD5-PLIN5 inh – ABHD5-PLIN5 interaction inhibitors, primary screen, cell lysate, split luciferase complementation, luminescence | hit rate 0.78% among 360,000 | Split G. princeps luciferase complementation, 4 h | inhibition, % at 4 µM | Perilipin-5 (Homo sapiens) + 1-acylglycerol-3-phosphate O-acyltransferase ABHD5 (Homo …;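 active = inhibition above the mean inhibition across every tested compound plus 3 SD, cut at about 22% in these data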;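 also: 0% = DMSO only wells and the 100% control is not disclosed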
# ABHD5-PLIN5 conf – ABHD5-PLIN5 interaction inhibitors, confirmation, biochemical, luminescence | inhibition, % at 4 µM | hit rate 67% among 2,200 | shares compounds with ABHD5-PLIN5 inh; in the data active = inhibition above about 23%;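 also: 0% = DMSO vehicle wells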
# HNF4 counter – HNF4 dimerization inhibitors, counter-screen for ABHD5-PLIN5 interaction inhibitor project, biochemical, split-luciferase complementation, luminescence. inhibition, % at 4 µM. shares compounds with ABHD5-PLIN5 inh. hit rate 77% among 2,200. AID 651674, 2012;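 active = mean inhibition across replicate wells exceeding the computed hit threshold, cut at about 13% in these data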;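 also: light from luciferase halves that rejoin when HNF4 fusion proteins dimerize; 0% = DMSO only wells and the 100% control is not given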
# * = called active by the depositor; . = no result shown. Only some compounds are listed: those with a hit (about 2.5% of all), similar ones and a draw of the others.
SMILES,B2AR ag,GRK2 aptamer HTS,SENP1 inh,NadD inh,ABHD5-PLIN5 inh,ABHD5-PLIN5 conf,HNF4 counter
Cc1cccc(NC(=O)COn2nnc3ccc(S(C)(=O)=O)cc32)c1,-1.6,0.0,1.7,1.3,2.8,.,.
N#Cc1cc(C(=O)c2cc(Cl)ccc2O)cn(CC2CCCO2)c1=O (stereo not drawn),0.5,0.0,-7.1,5.9,-3.7,.,.
COc1ccc(S(=O)(=O)Nc2cccc3c2O[C@H](CN(C)Cc2ccncc2)[C@@H](C)CN([C@H](C)CO)C3=O)cc1,0.2,0.0,-0.2,0.7,24.3*,3.3,0.2
COc1ccc2c(C#CCCO)c(-c3ccc(S(C)(=O)=O)cc3)sc2c1,30.3,1.0,-13.4,-9.9,30.4*,16.6,2.6
O=C(Nc1ccc[n+](CC(=O)c2cccc3ccccc23)c1)c1ccccc1,28.2,0.0,-2.3,7.8,24.0*,18.4,7.2
Cc1ccc(Cn2nnc3c(=O)[nH]c(C4CCCN(S(=O)(=O)c5ccc(F)cc5)C4)nc32)cc1 (stereo not drawn),0.9,0.0,1.2,19.3,9.9,.,.
CCOC(=O)Cn1c(=N)n(CCOc2ccc(OC)cc2)c2ccccc21,1.8,7.0,0.3,-10.2,2.5,.,.
COc1ccc(C=C(C(=O)c2ccccc2)C(=O)c2ccccc2)cc1,.,.,-1.9,-1.4,60.2*,60.5*,55.6*
O=C(c1ccc(Br)cc1)C(CN1CCOCC1)c1ccccc1 (stereo not drawn),21.0,0.0,0.4,-6.3,29.1*,51.9*,93.7*
CN1CCN(C2Cc3cc(Cl)ccc3Sc3cc(F)ccc32)CC1 (stereo not drawn),16.8,0.0,-0.2,-8.3,10.0,.,.
O=C(O)c1ccc(Cn2cnc3c(=O)[nH]cnc32)cc1,0.0,.,-1.0,3.3,2.4,.,.
CNC(=O)c1nnsc1S(=O)c1ccc(Cl)cc1 (stereo not drawn),2.0,.,3.6,2.9,66.7*,85.0*,103.9*
CNC(=O)/C(C#N)=C/c1ccc(-c2nc3ccccc3s2)o1,-2.1,4.0,-34.9,0.4,35.5*,6.2,4.2
CN(C)c1ccc(C(=O)/C=C/c2cccnc2)cc1,9.9,0.0,-6.7,-7.0,17.7,.,.
O=C1/C(=C/c2ccncc2)CCc2ccccc21,2.8,0.0,0.4,-4.0,34.4*,62.3*,59.0*
CC(C)Oc1ccc(C(=O)/C=C2/C(=O)Nc3ccccc32)cc1,13.0,13.0,-0.1,-8.7,62.4*,81.5*,85.9*
C[C@H](NS(=O)(=O)c1c(Cl)cccc1Cl)C(=O)NNC(=O)COc1ccccc1F,4.4,0.0,0.0,-2.6,-2.0,.,.
Cn1cc(CNCC2CCCO2)c(-c2ccc(Oc3ccccc3)cc2)n1 (stereo not drawn),3.7,0.0,2.1,-7.7,-3.1,.,.
CCOc1ccc2nc(N(CCN(C)C)C(=O)c3cc4ccccc4cc3OC)sc2c1,1.8,2.0,-1.3,0.8,13.3,.,.
CCCNC(=O)C(Cc1cccc(Cl)c1)NC(=O)c1ccc(C#N)cc1 (stereo not drawn),2.3,0.0,0.9,1.5,3.7,.,.
O=C(c1ccc(N2CCCCC2)c([N+](=O)[O-])c1)N1CCOCC1,-13.8,0.0,-1.0,4.1,0.3,.,.
CCCCn1c(=O)n(CC(=O)Nc2ccc(C)c(Cl)c2)c(=O)c2c1ncn2Cc1ccco1,3.4,0.0,-1.2,2.2,35.7*,26.1*,9.2
COc1ccccc1N1CCN(C(=O)CSc2nnc(C)n2C2CC2)CC1,-3.0,0.0,-0.7,-7.4,-0.2,.,.
O=C(c1ccccc1)c1ccccc1N1C(=O)C=CC1=O,-15.6,0.0,3.9,4.9,44.0*,45.0*,105.4*
CCOc1cc(/C=C\[N+](=O)[O-])ccc1OCC(=O)N1CCOCC1,67.3*,0.0,1.6,-1.0,29.0*,69.6*,69.9*
SMILES,B2AR ag,GRK2 aptamer HTS,SENP1 inh,NadD inh,ABHD5-PLIN5 inh,ABHD5-PLIN5 conf,HNF4 counter
Cc1ccccc1Oc1nc2c(C)cccn2c(=O)c1/C=C(\C#N)C(=O)NC1CCS(=O)(=O)C1 (stereo not drawn),3.3,0.0,-40.9,-8.5,45.7*,62.4*,48.8*
O=C(C=Cc1cccs1)c1cccs1,3.5,.,-0.3,0.1,8.5,.,.
O=C(N/N=C/C(Br)=C/c1ccccc1)C(O)c1ccccc1 (stereo not drawn),-2.3,0.0,0.3,-1.9,25.5*,3.0,33.6*
C=CCn1c(SCc2ccc3c(c2)OCO3)nc2scc(-c3ccco3)c2c1=O,6.3,1.0,-9.2,24.4,35.8*,17.0,9.9
Cc1[nH]c2ccc(C(=O)N3CCN(c4ccc(F)cc4)CC3)cc2c1C,4.1,0.0,-0.2,0.0,9.7,.,.
Cc1nc(C(C)NC(=O)c2cc(COc3ccc(C)c(C)c3)on2)c(C)s1 (stereo not drawn),-3.4,0.0,1.1,1.7,29.2*,2.5,10.1
O=C1Cc2ccccc2Sc2c(OCCN3CCCCC3)cccc21,-13.6,2.0,-15.2,0.0,24.8*,4.3,12.3
COc1ccc(S(=O)(=O)N(C)c2ccc(C(=O)Nc3cccnc3)cc2)cc1,-7.5,11.0,2.6,-2.2,4.0,.,.
O=C(Nc1cccc(-c2ccc(F)cc2)c1)C1CCCN(Cc2cccnc2)C1 (stereo not drawn),-2.9,39.0,-1.3,-7.0,7.1,.,.
O=Nc1ccc(O)c2ncccc12,-5.6,0.0,-1.4,-1.4,-3.1,.,.
COc1ccc(S(=O)(=O)N(C)c2ccc(C(=O)Nc3cccnc3)cc2)cc1OC,-8.5,2.0,2.8,1.8,-2.7,.,.
COC(=O)[C@@]1(Cc2ccc(F)cc2)[C@H]2c3cc(C(=O)N(C)C)n(CCCNc4ncc(C(F)(F)F)cc4Cl)c3C[C@H]2CN1C(=O)c1ccccc1,.,.,-2.7,1.7,24.9*,7.9,5.2
COc1ccc(C)c2sc(N(CCN(C)C)C(=O)/C=C/c3cccs3)nc12,22.3,0.0,0.7,-3.9,35.1*,22.6*,7.5
CC(C)c1nnc(NC(=O)c2nc(S(=O)(=O)Cc3ccccc3)ncc2Cl)s1,23.0,3.0,-0.2,0.7,35.1*,84.5*,68.5*
CCc1cc2c(=O)c(-c3cnn(-c4ccccc4)c3)c(C)oc2cc1OCC(=O)Nc1cccc(C)c1,-0.6,14.0,-1.7,19.2,0.4,.,.
O=S(=O)(c1ccccc1)N1CCN(Cc2c(O)ccc3ccccc23)CC1,1.0,0.0,0.2,5.6,28.1*,38.7*,81.4*
COc1ccc(/C=C/C(=O)c2ccc3c(c2)OCCO3)cc1[N+](=O)[O-],10.1,3.0,2.2,-9.1,13.9,.,.
CCCC(=O)Nc1nnc(S(=O)(=O)N(C)Cc2ccco2)s1,1.8,1.0,-8.4,-1.6,41.4*,30.4*,55.7*
CN(Cc1ccco1)S(=O)(=O)c1nnc(NC(=O)c2ccccc2Cl)s1,2.5,1.0,-2.9,-4.9,29.5*,45.7*,74.2*
